Results gathered from unrelated publications.
Target: Myosin light chain kinase (MYLK3, Homo sapiens, UniProt Q32MK0)
Sequence (Q32MK0 1-819, as in one of the studies): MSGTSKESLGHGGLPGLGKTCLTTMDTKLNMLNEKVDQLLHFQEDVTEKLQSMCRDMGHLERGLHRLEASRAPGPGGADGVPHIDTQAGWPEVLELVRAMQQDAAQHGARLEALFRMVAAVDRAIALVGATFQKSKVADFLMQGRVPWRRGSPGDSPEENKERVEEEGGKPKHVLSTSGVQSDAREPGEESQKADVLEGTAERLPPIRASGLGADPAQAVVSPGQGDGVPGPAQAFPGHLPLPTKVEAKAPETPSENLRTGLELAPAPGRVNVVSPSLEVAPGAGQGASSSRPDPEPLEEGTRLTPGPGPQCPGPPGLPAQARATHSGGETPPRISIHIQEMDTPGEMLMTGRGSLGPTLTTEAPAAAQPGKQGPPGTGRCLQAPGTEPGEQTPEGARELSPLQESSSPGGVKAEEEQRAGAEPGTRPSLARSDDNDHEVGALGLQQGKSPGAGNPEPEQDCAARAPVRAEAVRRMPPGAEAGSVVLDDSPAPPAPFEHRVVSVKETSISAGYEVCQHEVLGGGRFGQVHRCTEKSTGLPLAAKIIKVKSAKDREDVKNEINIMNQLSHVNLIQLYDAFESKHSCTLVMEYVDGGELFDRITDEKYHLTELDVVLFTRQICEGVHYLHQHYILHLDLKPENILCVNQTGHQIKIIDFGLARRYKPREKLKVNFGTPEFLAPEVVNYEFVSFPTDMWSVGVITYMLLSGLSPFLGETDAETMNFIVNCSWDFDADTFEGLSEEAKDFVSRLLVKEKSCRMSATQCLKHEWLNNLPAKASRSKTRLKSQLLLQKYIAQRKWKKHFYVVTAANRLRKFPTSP

CNC(=O)[C@@H]1CC[C@@H](n2c(-c3ccc4cnccc4c3)nc3ccc(C(=O)NCc4cccc(C(N)=O)c4)cc32)C1  remaining binding (binding; competition with immobilised ligand; 1 µM): 100%
CC(=O)N1CCC(c2ccc(C(=O)NC3=NCCN3)cc2C(F)(F)F)CC1  remaining binding (cell-free assay; competition with immobilised ligand; 1 µM): 100%
C[C@H]1CCN(c2nccc(-c3cnn4ncccc34)n2)C1  remaining binding (binding; 1 µM): 98%
COc1cnc(Nc2cccc(S(N)(=O)=O)c2)nc1N1CCN(c2ccccc2)C(=O)C1  remaining binding (binding; competition with immobilised ligand; 1 µM): 97%
N[C@@H]1CCN(c2nccc(-c3cnn4ncccc34)n2)C1  remaining binding (binding; 1 µM): 100%
O=C(c1ccc(Nc2ncc(Cl)c(-c3ccc(Cl)s3)n2)cc1)N1CCC(N2CCCC2)CC1  remaining binding (binding; competition with immobilised ligand; 1 µM): 6.7%
O=C(Nc1c[nH]nc1C(=O)NC1CCNCC1)c1cc(F)cc(F)c1  remaining binding (binding; competition with immobilised ligand; 1 µM): 90%
O=C(NCCCN1CCOCC1)c1ccc(Nc2ncc(Cl)c(-c3ccc(Cl)s3)n2)cc1  remaining binding (binding; competition with immobilised ligand; 1 µM): 7.9%
CN(CCCC(F)(F)F)c1nccc(-c2cnn3ncccc23)n1  remaining binding (binding; 1 µM): 100%
CCS(=O)(=O)c1cc2cc(C[C@](O)(CC(C)(C)c3ccc(F)cc3C(N)=O)C(F)(F)F)[nH]c2cn1  remaining binding (cell-free assay; competition with immobilised ligand; 1 µM): 74%
Nc1ncc2c(n1)-c1c([nH]c3ccc(C#CC4CC4)cc13)CCCC2  remaining binding (binding; competition with immobilised ligand; 1 µM): 91%
O=C(c1ccc(Nc2nccc(-c3cc4ccccc4s3)n2)cc1)N1CCC(N2CCCC2)CC1  remaining binding (binding; competition with immobilised ligand; 1 µM): 2.5%
C[C@H](c1ccc(F)cc1)N(Cc1cccc(C(=O)O)c1)C(=O)c1cnc2ccccc2c1  remaining binding (cell-free assay; competition with immobilised ligand; 1 µM): 100%
CN(C)c1ncc(F)c(-c2cnn3ncccc23)n1  remaining binding (binding; 1 µM): 77%
Cn1nc(C(=O)NCc2ccc(C(=O)O)cc2)cc1-c1ccc2[nH]ccc2c1  remaining binding (cell-free assay; competition with immobilised ligand; 0.1 µM): 100%
C[C@@H](c1ccc(-n2cnc3c(N)ncnc32)cc1)N1CCc2nn(C)c(Cc3ccccc3)c2C1=O  remaining binding (binding; competition with immobilised ligand; 0.1 µM): 100%
CN(C)c1nccc(-c2cnc3ncccn23)n1  remaining binding (binding; 1 µM): 100%
O=C(Nc1cccnn1)N1CCC(=Cc2cccc(Oc3ccc(C(F)(F)F)cn3)c2)CC1  remaining binding (cell-free assay; competition with immobilised ligand; 1 µM): 100%
COc1ccnn2ncc(-c3ccnc(N(C)C)n3)c12  remaining binding (binding; 1 µM): 71%
CS(=O)(=O)N1CCCC(NC(=O)[C@H](CCC2CCCCC2)NC(=O)c2ccc(CNC(=O)c3cnc4ccccn34)cc2)C1 (some centres unmarked)  remaining binding (cell-free assay; competition with immobilised ligand; 0.1 µM): 88%
